Measured values from ChEMBL document CHEMBL4627401, “Structure Optimization of Gatastatin for the Development of γ-Tubulin-Specific Inhibitor” (ACS Med Chem Lett, 2020).
Activity calls are given as the source filed them. The rule behind the calls is not given here.

How the values were obtained:
Sus scrofa domesticus [1] = species: Sus scrofa domesticus; assay: Inhibition of porcine brain tubulin polymerization assessed as residual tubulin polymerization at 30 uM in presence of 0.8 M glutamate incubated for 30 mins by SDS-PAGE analysis (reference value: 84.8 +/- 9.9 %)
Method in brief: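 Polymer was separated by ultracentrifugation (200,000g, 10 min, 25 °C), tubulin measured by 10% SDS-PAGE densitometry and expressed as % polymerized. Mean ± SD, three independent experiments.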

HeLa [2] = assay: Inhibition of gamma-tubulin nucleation in human HeLa cells at 30 uM incubated for 15 mins; format: cell-based
HeLa [3] = assay: Cytotoxicity against human HeLa cells assessed as cell viability at 100 uM incubated for 48 hrs by WST8 cells relative to control; format: functional; conditions: read-out: Activity
HeLa [4] = assay: Inhibition of gamma-tubulin nucleation in human HeLa cells at 10 uM incubated for 15 mins; format: cell-based
HeLa [5] = assay: Induction of microtubule depolymerization in human HeLa cells at 30 uM incubated for 24 hrs by immunofluorescence microscopy; format: functional, cell-based
Method in brief: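 Interphase HeLa cells were treated for 24 h at 30 μM, then the MT network structure was examined by microscopy.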

HeLa [6] = assay: Cytotoxicity against human HeLa cells assessed as reduction in cell viability incubated for 48 hrs by WST8 cells; format: functional, cell-based
Method in brief: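 HeLa cells were exposed to a range of concentrations for 48 h. Growth was read by WST-8 cell counting, and IC50 values were calculated from the resulting curves.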

HeLa [7] = assay: Inhibition of gamma-tubulin in human HeLa cells assessed as abnormal spindle formation at 30 uM incubated for 24 hrs by immunofluorescence microscopy analysis relative to control; format: cell-based
Method in brief: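 Exponentially growing HeLa cells were treated with 30 μM for 24 h, then spindle morphology was classified as normal bipolar, bipolar with misaligned chromosomes, or multipolar. More than 100 cells were scored per experiment. Mean ± SD, three independent experiments, with DMSO as control.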

HeLa [8] = assay: Induction of microtubule depolymerization in human HeLa cells at 100 nM incubated for 6 hrs by immunofluorescence microscopic method; format: functional, cell-based
Sus scrofa domesticus [9] = species: Sus scrofa domesticus; assay: Induction of porcine brain tubulin polymerization at 10 uM in presence of 0.2 M glutamate incubated for 30 mins by SDS-PAGE analysis (reference value: 36.3 +/- 8.1 %)
HeLa [10] = assay: Inhibition of gamma-tubulin in human HeLa cells assessed as abnormal spindle formation at 1 uM incubated for 24 hrs by immunofluorescence microscopy analysis relative to control; format: cell-based
HeLa [11] = assay: Inhibition of gamma-tubulin nucleation in human HeLa cells at 100 uM incubated for 15 mins; format: cell-based
HeLa [12] = assay: Inhibition of gamma-tubulin in human HeLa cells assessed as abnormal spindle formation incubated for 24 hrs by immunofluorescence microscopy analysis; format: cell-based
Homo sapiens = species: Homo sapiens; assay: Inhibition of human gamma tubulin assessed as reduction in GTP binding to gamma-tubulin at 50 uM incubated for 15 mins by alpha-[32P]-GTP binding assay
HeLa [13] = assay: Inhibition of gamma-tubulin nucleation in human HeLa cells at 0.3 uM incubated for 15 mins; format: cell-based

SMILES: COc1cc2c(=O)c(-c3cc(OC)c(OC)c(OC)c3OC)coc2cc1OCc1ccccc1
- Activity (Sus scrofa domesticus [1]): 69 to 92%
- inhibition (HeLa [2]): Active
- viability at 100 µM (HeLa [3]): 77.3%
- inhibition (HeLa [4]): inactive
- Activity (HeLa [5]): inactive
- IC50 (HeLa [6]): > 100 µM
- inhibition (HeLa [7]): 65%

SMILES: COc1cc(-c2coc3cc(OCc4ccccc4)c(OC4CCCCO4)cc3c2=O)c(OC)c2c1OC(C)(C)O2 (centres undefined)
- Activity (Sus scrofa domesticus [1]): 69 to 92%
- viability at 100 µM (HeLa [3]): 101%
- Activity (HeLa [5]): inactive
- IC50 (HeLa [6]): > 100 µM
- inhibition (HeLa [7]): inactive

SMILES: COc1cc(-c2coc3cc(OCc4ccccc4)c(OCc4ccccc4)cc3c2=O)c(OC)c2c1OC(C)(C)O2
- Activity (Sus scrofa domesticus [1]): 69 to 92%
- viability at 100 µM (HeLa [3]): 102%
- Activity (HeLa [5]): inactive
- IC50 (HeLa [6]): > 100 µM
- inhibition (HeLa [7]): inactive

SMILES: C#CCOc1cc2c(=O)c(-c3cc(OC)c4c(c3OC)OC(C)(C)O4)coc2cc1OCc1ccccc1
- Activity (Sus scrofa domesticus [1]): 69 to 92%
- viability at 100 µM (HeLa [3]): 102%
- Activity (HeLa [5]): inactive
- IC50 (HeLa [6]): > 100 µM
- inhibition (HeLa [7]): inactive

SMILES: CC(=O)O[C@H]1C(=O)[C@@]2(C)[C@H]([C@H](OC(=O)c3ccccc3)[C@]3(O)C[C@H](OC(=O)[C@H](O)[C@@H](NC(=O)c4ccccc4)c4ccccc4)C(C)=C1C3(C)C)[C@]1(OC(C)=O)CO[C@@H]1C[C@@H]2O
- Activity (HeLa [8]): Active
- Activity (Sus scrofa domesticus [9]): 91.6%

SMILES: COc1cc(-c2coc3cc(OCc4ccccc4)c(OCc4ccccc4)cc3c2=O)c(OC)c2c1OCO2
- inhibition (HeLa [10]): Active
- Activity (Sus scrofa domesticus [1]): 69 to 92%
- inhibition (HeLa [2]): Active
- Activity (HeLa [5]): inactive
- IC50 (HeLa [6]): 1.1 µM

SMILES: COc1cc2c(=O)c(-c3ccc4c(c3)OCO4)coc2cc1OCc1ccccc1
- Activity (Sus scrofa domesticus [1]): 69 to 92%
- inhibition (HeLa [11]): inactive
- viability at 100 µM (HeLa [3]): 101%
- Activity (HeLa [5]): inactive
- IC50 (HeLa [6]): > 100 µM
- inhibition (HeLa [7]): inactive

SMILES: C=CCOc1cc2c(=O)c(-c3cc(OC)c4c(c3OC)OC(C)(C)O4)coc2cc1OCc1ccccc1
- Activity (Sus scrofa domesticus [1]): 69 to 92%
- viability at 100 µM (HeLa [3]): 107%
- Activity (HeLa [5]): inactive
- IC50 (HeLa [6]): > 100 µM
- inhibition (HeLa [7]): inactive

SMILES: C#CCOc1cc2c(=O)c(-c3cc(OC)c4c(c3OC)OCO4)coc2cc1OCc1ccccc1
- inhibition (HeLa [10]): Active
- inhibition (HeLa [12]): Dose-dependent effect
- Activity (Sus scrofa domesticus [1]): 69 to 92%
- inhibition (HeLa [2]): Active
- inhibition (Homo sapiens): Active
- Activity (HeLa [5]): inactive
- inhibition (HeLa [13]): Active
- IC50 (HeLa [6]): 0.8 µM

SMILES: C=CCOc1cc2c(=O)c(-c3cc(OC)c4c(c3OC)OCO4)coc2cc1OCc1ccccc1
- Activity (Sus scrofa domesticus [1]): 69 to 92%
- inhibition (HeLa [2]): Active
- Activity (HeLa [5]): inactive
- IC50 (HeLa [6]): 9.9 µM

SMILES: COc1cc2c(=O)c(-c3cc(OC)c4c(c3OC)OCO4)coc2cc1OCc1ccccc1
- Activity (Sus scrofa domesticus [1]): 69 to 92%
- inhibition (HeLa [2]): Active
- inhibition (HeLa [4]): inactive
- inhibition (Homo sapiens): Active
- Activity (HeLa [5]): inactive
- IC50 (HeLa [6]): 10.5 µM
- inhibition (HeLa [7]): Active

SMILES: COc1cc2c(=O)c(-c3cc(OC)c4c(c3OC)OC(C)(C)O4)coc2cc1OCc1ccccc1
- Activity (Sus scrofa domesticus [1]): 69 to 92%
- inhibition (HeLa [11]): inactive
- viability at 100 µM (HeLa [3]): 100%
- Activity (HeLa [5]): inactive
- IC50 (HeLa [6]): > 100 µM
- inhibition (HeLa [7]): inactive

SMILES: COc1cc(-c2coc3cc(OCc4ccccc4)c(O)cc3c2=O)c(OC)c2c1OCO2
- Activity (Sus scrofa domesticus [1]): 69 to 92%
- inhibition (HeLa [2]): Active
- Activity (HeLa [5]): inactive
- IC50 (HeLa [6]): 5.8 µM

SMILES: COc1cc(-c2coc3cc(OCc4ccccc4)c(OC4CCCCO4)cc3c2=O)c(OC)c2c1OCO2 (centres undefined)
- Activity (Sus scrofa domesticus [1]): 69 to 92%
- inhibition (HeLa [11]): inactive
- viability at 100 µM (HeLa [3]): 99.1%
- Activity (HeLa [5]): inactive
- IC50 (HeLa [6]): > 100 µM

SMILES: COc1cc(-c2coc3cc(OCc4ccccc4)c(O)cc3c2=O)c(OC)c2c1OC(C)(C)O2
- Activity (Sus scrofa domesticus [1]): 69 to 92%
- Activity (HeLa [5]): inactive
- IC50 (HeLa [6]): > 13 µM
- inhibition (HeLa [7]): inactive

SMILES: COc1cc2c(c(OC)c1OC)-c1ccc(OC)c(=O)cc1[C@@H](NC(C)=O)CC2
- Activity (HeLa [8]): Active
